Measured values collected from several papers.
Lines come from different studies, so protocols differ.
Target: Serine/threonine-protein kinase 26 (STK26, Homo sapiens, UniProt Q9P289)

| Compound | assay | setting | endpoint | value |
| --- | --- | --- | --- | --- |
| Oc1cccc(-c2nc(N3CCOCC3)c3oc4ncccc4c3n2)c1 | cell-free assay | 0.5 µM | remaining signal | 98.6% |
| O=C(Nc1ccc(Oc2ccc(F)cc2)cc1)N1CCc2ncccc2[C@H]1c1ccc(F)cc1 | cell-free assay, competition with immobilised ligand | 1 µM | remaining binding | 100% |
| COc1ccnn2ncc(-c3ccnc(N(C)C)n3)c12 | cell-free assay | 1 µM | remaining signal | 86% |
| COc1cc(-c2cc(-c3ccc(N4CCNCC4)cc3)cnc2N)cc(OC)c1OC | enzyme activity, inhibitor | 1 µM | inhibition | 1% |
| CC1CCCN1c1nccc(-c2cnn3ncccc23)n1 (centres unmarked) | cell-free assay | 1 µM | remaining signal | 100% |
| O=C(NCCCNc1nc(Nc2cccc(NC(=O)N3CCCC3)c2)ncc1I)c1cccs1 | enzyme activity, inhibitor | 1 µM | inhibition | -93% |
| Oc1ccc(-c2nc(-c3ccncc3)c(-c3ccc(F)cc3)[nH]2)cc1 | cell-free assay | 0.5 µM | remaining signal | 101% |
| Nc1nc(NC2CCCCC2)sc1C(=O)c1ccccc1 | enzyme activity, inhibitor | 10 µM | remaining activity | 76% |
| O=C1NC(c2ccccn2)Sc2ccccc21 (centres unmarked) | cell-free assay, competition with immobilised ligand | 1 µM | remaining binding | 80% |
| Cn1c2c(c3ccccc31)C(C#N)C(C)(C)NC2=O (centres unmarked) | thermal stability, DSF | 10 µM | ΔTm | 1.9 °C |
| CN(C(=O)c1ccccc1)c1cc(N(C)c2ccc3c(c2)CCc2ccc(C(=O)NCCN4CCOCC4)cc2C3=O)ccc1F | cell-free assay, competition with immobilised ligand | 1 µM | remaining binding | 78% |
| COc1cccc2c(NCc3ccccc3)nc(-n3c(N)nc4ccccc43)nc12 | target engagement in cells, inhibitor, chemoproteomics | 20 mM | inhibition | 31.1% |
| C[C@H](c1ccc(F)cc1)N(Cc1cccc(C(=O)O)c1)C(=O)c1cnc2ccccc2c1 | cell-free assay, competition with immobilised ligand | 1 µM | remaining binding | 79% |
| Cc1cnc(NC2CCOCC2)nc1-n1cnc(C(=O)NC(CN)c2cc(F)cc(Cl)c2)c1 (centres unmarked) | enzyme activity, inhibitor, radiometric | 1 µM | remaining activity | 109% |
| Cc1ccc(C(=O)Nc2ccc(CN3CCN(C)CC3)c(C(F)(F)F)c2)cc1C#Cc1cnc2cccnn12 | enzyme activity, inhibitor | 23.5 nM | remaining activity | 86% |
| COc1cc2ncnc(Nc3ccc(Oc4ccccc4)cc3C)c2cc1OC | enzyme activity, inhibitor | 1 µM | inhibition | -2% |
| CS(=O)(=O)c1cc(C2(NC(=O)c3cncc4c3cnn4-c3ccc(F)cc3)CC2)ccn1 | cell-free assay, competition with immobilised ligand | 1 µM | remaining binding | 97% |
| COc1cc(Nc2cnc(C#N)c(O[C@H](C)CN(C)C)n2)ncc1-c1cnn(C)c1 | enzyme activity, inhibitor, radiometric | 10 µM | remaining activity | 42% |
| CCCS(=O)(=O)Nc1ccc(F)c(C(=O)c2c[nH]c3ncc(-c4ccc(Cl)cc4)cc23)c1F | enzyme activity, inhibitor | 1 µM | inhibition | < 10% |

| Compound | assay | setting | endpoint | value |
| --- | --- | --- | --- | --- |
| CN(C)C1CCN(CC#Cc2nn(C3CCCC3)c3nc(NCc4ccccc4)ncc23)C1 (centres unmarked) | enzyme activity, inhibitor, FRET | 0.1 µM | inhibition | 9% |
| CCN1CCC2(CC1)NC(=O)c1c(c3ccc(Cl)c(Cl)c3n1C)C2C#N (racemic) | thermal stability, DSF | 10 µM | ΔTm | -0.2 °C |
| CS(=O)(=O)N1CCCC(NC(=O)[C@H](CCC2CCCCC2)NC(=O)c2ccc(CNc3ncnc4c3nnn4-c3ccccc3)cc2)C1 (some centres unmarked) | cell-free assay, competition with immobilised ligand | 0.1 µM | remaining binding | 92% |
| FC(F)(F)Oc1cccc(-c2cnc3ccc(-c4ccncc4)nn23)c1 | enzyme activity, inhibitor, radiometric | 5 µM | activity vs control | 87% |
| Cc1cnn2ncc(-c3ccnc(N(C)C)n3)c2c1 | cell-free assay | 1 µM | remaining signal | 98% |
| CC(C)(C)c1nc(-c2cccc(NS(=O)(=O)c3c(F)cccc3F)c2F)c(-c2ccnc(N)n2)s1 | enzyme activity, inhibitor, radiometric | 1 µM | remaining activity | 103% |
| CC1(C)NC(=O)c2[nH]c3c(Cl)c(Cl)ccc3c2C1C#N (centres unmarked) | thermal stability, DSF | 10 µM | ΔTm | 2.4 °C |
| CC(C)(O)[C@H]1CC[C@H](Nc2ccc3ncc(-c4cccc(C(F)(F)F)c4)n3n2)CC1 | enzyme activity, inhibitor | 1 µM | remaining activity | 109% |
| N#CC1(c2ccccn2)CCN(Cc2cc(C(=O)N3CCCC3)c(=O)n3ccccc23)CC1 | cell-free assay, competition with immobilised ligand | 1 µM | remaining binding | 100% |
| COc1cc(-c2cc(-c3ccc(N4CCNCC4)cc3)cnc2C)cc(OC)c1OC | enzyme activity, inhibitor | 0.1 µM | inhibition | 9% |
| CN1CCC2(CC1)NC(=O)c1c(c3ccc(Cl)c(Cl)c3n1C)C2C#N (racemic) | thermal stability, DSF | 10 µM | ΔTm | 1.7 °C |
| Cn1c(=O)n(-c2ccc(C(C)(C)C#N)cc2)c2c3cc(-c4cnc5ccccc5c4)ccc3ncc21 | enzyme activity, inhibitor | 10 µM | remaining activity | 100% |
| CN(C)c1nccc(-c2cnc3ncccn23)n1 | cell-free assay | 1 µM | remaining signal | 68% |
| O=C(NC[C@@H]1[C@H]2CN(C(=O)OCc3cc(C(F)(F)F)cc(C(F)(F)F)c3)C[C@@H]12)c1ccc2[nH]nnc2c1 | cell-free assay, competition with immobilised ligand | 1 µM | remaining binding | 76% |
| Cc1sc(C(=O)NC2COC2)cc1-n1cc(NC(=O)Nc2c(F)cccc2Cl)cn1 | enzyme activity, inhibitor | 10 µM | remaining activity | 72.4% |
| N[C@@H]1CCN(c2nccc(-c3cnn4ncccc34)n2)C1 | cell-free assay | 1 µM | remaining signal | 100% |
| CN1CC(Oc2cnc(C#N)cc2-c2ccn3nc(NC(=O)C4CC4)cc3c2)C1 | enzyme activity, inhibitor | 1 µM | inhibition | -9% |
| C[C@H]1CCN(c2nccc(-c3cnn4ncccc34)n2)C1 | cell-free assay | 1 µM | remaining signal | 73% |
| CC/C(=N\NC(=O)NCc1cccc(O)c1)c1ccc(O)c(C)c1O | enzyme activity, inhibitor | 0.1 µM | inhibition | 1.3% |
